The record followed here is ChEMBL document CHEMBL3112507 (Bioorg Med Chem, 2014).

Data set [1] concerns the target Prostaglandin G/H synthase 1 (Homo sapiens) (UniProt P23219). The experiment in a line: Inhibition of COX1 (unknown origin) by EIA.
The target in data set [2] is Phospholipase A2 (Homo sapiens) (UniProt P04054). The experiment in a line: Inhibition of PLA2 (unknown origin) by Ellman's method.
Data set [3] addresses T1, Polyunsaturated fatty acid 5-lipoxygenase (Homo sapiens) (UniProt P09917).
T1 sequence (whole entry): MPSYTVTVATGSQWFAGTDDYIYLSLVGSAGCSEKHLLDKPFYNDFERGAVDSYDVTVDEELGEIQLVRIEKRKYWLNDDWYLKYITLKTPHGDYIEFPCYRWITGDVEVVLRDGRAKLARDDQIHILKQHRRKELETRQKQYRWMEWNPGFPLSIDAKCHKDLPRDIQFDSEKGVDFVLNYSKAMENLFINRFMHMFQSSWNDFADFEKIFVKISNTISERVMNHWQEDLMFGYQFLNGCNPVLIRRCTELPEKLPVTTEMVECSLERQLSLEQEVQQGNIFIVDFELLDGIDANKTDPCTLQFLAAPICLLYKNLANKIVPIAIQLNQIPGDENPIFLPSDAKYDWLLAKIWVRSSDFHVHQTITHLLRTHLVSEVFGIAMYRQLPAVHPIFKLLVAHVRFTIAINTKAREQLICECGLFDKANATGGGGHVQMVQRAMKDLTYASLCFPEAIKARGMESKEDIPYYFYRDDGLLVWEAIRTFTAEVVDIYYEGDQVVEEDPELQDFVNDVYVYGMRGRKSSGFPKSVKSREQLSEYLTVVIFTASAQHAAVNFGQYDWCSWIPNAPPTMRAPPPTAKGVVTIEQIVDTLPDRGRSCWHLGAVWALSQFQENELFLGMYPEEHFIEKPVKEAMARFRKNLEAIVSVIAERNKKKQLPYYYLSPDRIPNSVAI
The experiment in a line: Inhibition of 5-LOX (unknown origin) using arachidonic acid as substrate at 10 uM after 5 mins by EIA. The procedure, abridged:
(§1)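 Test compounds dissolved in DMSO at 0.01, 0.1, 1, 10 and 100 µM. Each was added to 5-LOX enzyme in assay buffer, and the reaction was started with arachidonic acid substrate. Plates were shaken 5 min, chromogen was added, shaken 5 min more, then read at 490 nm. Blanks were buffer plus AA; positive controls were enzyme plus AA. Run in duplicate, means with deviation <5% used. Percent inhibition was calculated from lipoxygenase activity; IC50 derived from the concentration series.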

In data set [4] the target is T1, Polyunsaturated fatty acid 5-lipoxygenase (Homo sapiens). The experiment in a line: Inhibition of 5-LOX (unknown origin) using arachidonic acid as substrate at 1 uM after 5 mins by EIA. The procedure, abridged: as §1
The target is the same in data set [5]. The experiment in a line: Inhibition of 5-LOX (unknown origin) using arachidonic acid as substrate at 0.1 uM after 5 mins by EIA. In outline:
as §1

The target is the same in data set [6]. The experiment in a line: Inhibition of 5-LOX (unknown origin) using arachidonic acid as substrate at 0.01 uM after 5 mins by EIA. In outline: as §1
Data set [7] addresses T2, Prostaglandin G/H synthase 2 (Homo sapiens) (UniProt P35354).
T2 sequence (whole entry): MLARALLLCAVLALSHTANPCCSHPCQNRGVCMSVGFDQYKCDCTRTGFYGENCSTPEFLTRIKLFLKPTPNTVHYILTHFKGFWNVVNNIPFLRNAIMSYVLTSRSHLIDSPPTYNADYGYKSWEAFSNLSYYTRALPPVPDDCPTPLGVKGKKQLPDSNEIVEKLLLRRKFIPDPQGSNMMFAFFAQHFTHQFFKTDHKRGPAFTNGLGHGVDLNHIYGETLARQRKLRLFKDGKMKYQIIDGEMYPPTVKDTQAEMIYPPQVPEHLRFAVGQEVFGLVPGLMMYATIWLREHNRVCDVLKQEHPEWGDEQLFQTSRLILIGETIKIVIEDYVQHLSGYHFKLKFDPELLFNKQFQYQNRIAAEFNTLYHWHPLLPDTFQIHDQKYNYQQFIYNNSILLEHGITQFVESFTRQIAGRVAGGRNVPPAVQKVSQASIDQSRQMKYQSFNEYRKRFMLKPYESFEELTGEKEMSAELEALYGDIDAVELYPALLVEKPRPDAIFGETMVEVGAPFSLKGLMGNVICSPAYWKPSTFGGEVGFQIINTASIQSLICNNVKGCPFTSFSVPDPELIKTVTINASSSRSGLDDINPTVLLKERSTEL
The experiment in a line: Inhibition of COX2 (unknown origin) by EIA.

The target of data set [8] is T1, Polyunsaturated fatty acid 5-lipoxygenase (Homo sapiens). The experiment in a line: Inhibition of 5-LOX (unknown origin) using arachidonic acid as substrate at 100 uM after 5 mins by EIA. In outline: as §1
Data set [9] has as its target T3, Polyunsaturated fatty acid 5-lipoxygenase (Homo sapiens, UniProt P09917).
T3 sequence (P09917 whole entry): T1 sequence (whole entry)
The experiment in a line: (§2) Inhibition of 5-LOX (unknown origin) by UV-Vis spectrophotometry. In outline:
(§3)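 UV–visible spectral titration of the compounds with 5-LOX. Association constant Ka was obtained from 1/(Af−Aobs) = 1/(Af−Afc) + 1/(Ka[Af−Afc][L]). Ki was calculated as IC50/(1+[L]/Kd) using IC50 values from the enzyme immunoassay.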

Data set [10] concerns the target T1, Polyunsaturated fatty acid 5-lipoxygenase (Homo sapiens). The data set is described as §2. In outline: as §3
Data set [11] has as its target T3, Polyunsaturated fatty acid 5-lipoxygenase. The experiment in a line: Inhibition of 5-LOX (unknown origin) using arachidonic acid as substrate after 5 mins by EIA. The procedure, abridged: as §1
The nature of data set [12]: Octanol-water partition coefficient, log P of the compound. Type of data set: physicochemical.
Data set [13] has as its target T3, Polyunsaturated fatty acid 5-lipoxygenase. The experiment in a line: Inhibition of 5-LOX (unknown origin) using arachidonic acid as substrate after 5 mins by EIA in presence of pig liver esterase. The procedure, abridged: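 Same 5-LOX colorimetric immunoassay kit procedure (compounds at 0.01–100 µM in DMSO, AA substrate, chromogen, 490 nm, duplicates). Ester compounds were first treated with pig liver esterase, extracted per a reported procedure, before addition to the 5-LOX enzyme.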

pIC50, pKi: −log10 of the molar value. Calls of active or inactive are those of the source. The calls are words filed in the database; no cut-off is given here.

Phospholipase A2 (Homo sapiens), sequence (P04054 23-148 limits assumed): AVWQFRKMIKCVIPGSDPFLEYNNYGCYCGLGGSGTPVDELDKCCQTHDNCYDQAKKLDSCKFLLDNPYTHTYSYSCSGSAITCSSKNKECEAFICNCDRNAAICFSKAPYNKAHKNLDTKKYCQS
Prostaglandin G/H synthase 1 (Homo sapiens), sequence (P23219 whole entry): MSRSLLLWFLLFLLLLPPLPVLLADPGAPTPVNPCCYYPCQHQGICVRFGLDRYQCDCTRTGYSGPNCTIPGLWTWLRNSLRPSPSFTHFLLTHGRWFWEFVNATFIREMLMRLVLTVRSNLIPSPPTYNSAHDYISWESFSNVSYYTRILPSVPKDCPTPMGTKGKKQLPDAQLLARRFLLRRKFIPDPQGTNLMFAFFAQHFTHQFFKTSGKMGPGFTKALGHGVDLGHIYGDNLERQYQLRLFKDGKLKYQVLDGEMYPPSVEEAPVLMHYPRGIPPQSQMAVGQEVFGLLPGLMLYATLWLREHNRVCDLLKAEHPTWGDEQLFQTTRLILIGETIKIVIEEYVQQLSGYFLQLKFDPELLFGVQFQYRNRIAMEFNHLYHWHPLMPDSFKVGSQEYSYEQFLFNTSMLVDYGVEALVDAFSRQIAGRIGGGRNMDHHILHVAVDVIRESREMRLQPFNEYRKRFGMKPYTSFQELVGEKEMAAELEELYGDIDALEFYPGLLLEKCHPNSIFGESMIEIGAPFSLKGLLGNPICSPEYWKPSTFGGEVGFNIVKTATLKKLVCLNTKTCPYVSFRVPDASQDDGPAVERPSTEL

For `COC(=O)[C@@H](Cc1c[nH]c2ccccc12)NC(=O)C(=O)c1c[nH]c2ccccc12`, the inhibition entry in data set [1], in data set [2] and in data set [7] was “inactive” in each case. Besides, the inhibition is 49.8% in [3]; 43.4% in [4]; 41.1% in [5]; 35% in data set [6]; 65% in [8].

Consider `Cc1ccc(S(=O)(=O)n2cc(C(=O)C(=O)N[C@H](Cc3c[nH]c4ccccc34)C(=O)O)c3ccccc32)cc1`, for which the inhibition result in data set [1], in data set [2] and in [7] was “inactive” in each case. In addition, the inhibition is 81.5% in [3]; 67.3% in data set [4]; 56.5% in data set [5]; 51% in [6]; 85% in data set [8]. This compound also had a pKi in data set [9] of 8.00. In addition, the Ka in data set [10] worked out at 3.6 ×10⁵ /M. In [11], this compound had a pIC50 of 8.00.

With `Cc1ccc(S(=O)(=O)n2cc(C(=O)C(=O)N3CCC[C@@H]3C(=O)O)c3ccccc32)cc1`, the inhibition entry in data set [1], in data set [2] and in data set [7] was “inactive” in each case. Moreover, the inhibition in data set [3] was 68.8%; in data set [4] it was 53.5%; in data set [5] it was 45%; in data set [6], 27.3%; in [8], 74.3%. The pKi in [9] was 6.29. The Ka in data set [10] is 2.6 ×10⁵ /M. The compound also had a pIC50 in [11] of 6.22.

Regarding `COC(=O)[C@@H](Cc1cnc[nH]1)NC(=O)C(=O)c1c[nH]c2ccccc12`, the inhibition entry in [1], in [2] and in [7] was “inactive” each time. The inhibition in data set [3] turned out to be 45.5%; in data set [4], 40.8%; in [5], 37.7%; in data set [6] it was 30%; in data set [8] it was 65%.

In data set [12], `COC(=O)[C@@H](Cc1c[nH]c2ccccc12)NC(=O)C(=O)c1cn(S(=O)(=O)c2ccc(C)cc2)c2ccccc12` came in with a logP of 2.34. For the same compound, the inhibition result in data set [1], in data set [2] and in data set [7] was “inactive” in each case. Also, the inhibition stood at 75.5% in data set [3]; 62.7% in data set [4]; 55.3% in data set [5]; 45.5% in [6]; 80.4% in data set [8]. For the same compound, the pKi in data set [9] was 7.43. In [10], this compound had a Ka of 6.67 ×10⁵ /M. Further, the pIC50 in data set [13] was 7.85; in data set [11], 7.28.

For the compound `CC(C)(C)Sc1c(CC(C)(C)C(=O)O)n(Cc2ccc(Cl)cc2)c2ccc(OCc3ccc4ccccc4n3)cc12` [QUIFLAPON], the pIC50 in [11] was 8.80.

In the case of `Cc1ccc(S(=O)(=O)n2cc(C(=O)C(=O)N[C@H](CCC(=O)O)C(=O)O)c3ccccc32)cc1`, the inhibition result in data set [1], in data set [2] and in [7] was “inactive” throughout. In addition, the inhibition is 87.6% in data set [3]; 59.5% in data set [4]; 50.5% in data set [5]; 42% in data set [6]; 90.6% in [8]. The pKi in data set [9] is 7.02. In data set [10], this compound had a Ka of 1.1 ×10⁵ /M. Besides, the pIC50 in [11] was 7.01.

As to `Cc1ccc(S(=O)(=O)n2cc(C(=O)C(=O)N[C@H](Cc3cnc[nH]3)C(=O)O)c3ccccc32)cc1`, the inhibition entry in [1], in [2] and in [7] was “inactive” each time. Moreover, the inhibition in [3] turned out to be 55.5%; in data set [4], 48.7%; in [5], 28.5%; in data set [6], 20%; in data set [8], 64.7%. In data set [9], this compound showed a pKi of 5.60. This compound yielded a Ka in [10] of 3.7 ×10⁴ /M. Also, in [11], the pIC50 is 5.55.

Regarding `COC(=O)[C@@H](Cc1cnc[nH]1)NC(=O)C(=O)c1cn(S(=O)(=O)c2ccc(C)cc2)c2ccccc12`, in data set [12], the logP worked out at 1.98. Further, the inhibition result in [1], in data set [2] and in data set [7] was “inactive” in each case. For the same compound, the inhibition in data set [3] was 58.2%; in [4] it was 45.3%; in data set [5], 40.5%; in data set [6] it was 30%; in data set [8] it was 63.8%. In [9], this compound gave a pKi of 5.38. This compound registered a Ka in [10] of 1.01 ×10⁴ /M. Moreover, the negative-log IC50 (pIC50) in data set [13] is 5.53; in [11] it was 5.36.

For `COC(=O)CC[C@@H](NC(=O)C(=O)c1cn(S(=O)(=O)c2ccc(C)cc2)c2ccccc12)C(=O)OC`, in [12], the logP amounted to 2.12. Also, the inhibition entry in [1], in [2] and in [7] was “inactive” in each case. The inhibition stood at 60.3% in [3]; 51.8% in [4]; 35.2% in data set [5]; 18.5% in data set [6]; 65% in data set [8]. Further, the pKi in [9] was 6.09. Further, the Ka in data set [10] came to 1.06 ×10⁵ /M. Also, the figures for the pIC50 in data set [13] and in data set [11] were 6.89 and 6.05, respectively.

In the case of `COC(=O)CC[C@@H](NC(=O)C(=O)c1c[nH]c2ccccc12)C(=O)OC`, the inhibition result in data set [1], in [2] and in data set [7] was “inactive” throughout. Besides, the inhibition was 51.2% in data set [3]; 44.8% in [4]; 40% in data set [5]; 36% in [6]; 55% in data set [8]. Moreover, the pIC50 in data set [11] was 5.08.

Take `COC(=O)[C@H]1CCCN1C(=O)C(=O)c1c[nH]c2ccccc12`: the inhibition entry in data set [1], in data set [2] and in data set [7] was “inactive” in each case. The inhibition came out at 59.8% in data set [3]; 40.2% in data set [4]; 25.5% in data set [5]; 22.5% in [6]; 60.6% in data set [8]. Besides, in data set [11], the pIC50 is 5.26.

With `COC(=O)CNC(=O)C(=O)c1c[nH]c2ccccc12`, the inhibition result in data set [1], in [2] and in data set [7] was “inactive” each time. Besides, the inhibition amounted to 55.5% in [3]; 47.8% in data set [4]; 46.2% in [5]; 40% in data set [6]; 70% in [8]. The same compound gave a pIC50 in [11] of 5.46.

The term inhibition denotes the change of the read-out against control, counted positive when it falls. In general, pKi refers to the negative decadic logarithm of the Ki, by convention in mol/L. Lower therefore signals a large Ki. Broadly, the pIC50 is the negative decadic logarithm of the IC50, by convention in mol/L. By logP is commonly meant a log measure of how a compound divides between an organic and an aqueous phase. Read a high logP as higher lipophilicity.
